Published values collected from several papers.
Lines come from different studies, so protocols differ.
PTGS2: Prostaglandin G/H synthase 2 (PTGS2, Homo sapiens, UniProt P35354)
CHRM3: Muscarinic acetylcholine receptor M3 (CHRM3, Homo sapiens, UniProt P20309)
Rock2: Rho-associated protein kinase 2 (Rock2, Rattus norvegicus, UniProt Q62868)
SIGMAR1: Sigma non-opioid intracellular receptor 1 (SIGMAR1, Cavia porcellus, UniProt Q60492)

C=C[C@@]1(C)C=C2CC[C@@H]3[C@](C)(CCC[C@@]3(C)C(=O)O)[C@H]2CC1
inhibition (PTGS2; enzyme activity; inhibitor; 0.98 µg/mL): 15.2%

Oc1ccc2ccccc2n1
inhibition (Serum paraoxonase/arylesterase 1 (PON1, Homo sapiens, UniProt P27169); enzyme activity; inhibitor; 20 µM): 84%

CCN1CCN(Cc2ccc(NC(=O)c3ccc(C)c(Oc4ccnc5[nH]ccc45)c3)cc2C(F)(F)F)CC1
inhibition (Scaffold protein ILK (ILK, Homo sapiens, UniProt Q13418); target engagement in cells; inhibitor; chemoproteomics; Huh-7; 1 µM): -36.8%

COc1cc(NC(C)=O)c(Cl)cc1C(=O)Nc1nccs1
inhibition (CHRM3; cell-free assay; 10 µM): -22.1%

O=C1N=C(N2CCCCN2)S/C1=C\c1ccc(F)cc1O
inhibition (5-hydroxytryptamine receptor 1B (Htr1b, Rattus norvegicus, UniProt P28564); ligand displacement; radioligand; 10 µM): < 10%

O=C(c1ccc(Cl)cc1)N(Cc1ccccc1)C1CCCCC1
inhibition (CHRM3; cell-free assay; 10 µM): -7.8%

CN(C)C1CCN(CC#Cc2nn(C3CCCC3)c3nc(NCc4ccccc4)ncc23)C1 (stereo not shown)
inhibition (Ribosomal protein S6 kinase beta-1 (RPS6KB1, Homo sapiens, UniProt P23443); enzyme activity; inhibitor; FRET; 1 µM): 4%

CC/C(=N\NC(=O)NCc1cccc(O)c1)c1ccc(O)c(C)c1O
inhibition (NPM/ALK (Nucleophosmin/ALK tyrosine kinase receptor) (NPM1/ALK, Homo sapiens, UniProt P06748+Q9UM73); enzyme activity; inhibitor; 0.1 µM): -0.4%

COc1ccc(-c2cc(=O)c3c(O)cc(O[C@@H]4O[C@H](CO)[C@@H](O)[C@H](O)[C@H]4O)cc3o2)cc1O
inhibition (PTGS2; enzyme activity; inhibitor; 7.81 µg/mL): 100%

Cc1ccc(Nc2nccc(N(C)c3ccc4c(C)n(C)nc4c3)n2)cc1S(N)(=O)=O
inhibition (Rock2; enzyme activity; inhibitor; 10 µM): 29%

COc1cc2c(cc1OC)CN(C(C)CCc1ccc(O)cc1)CC2 (stereo not shown)
inhibition (SIGMAR1; ligand displacement; radioligand; 0.1 µM): 34%

COC(=O)c1ccc(O)cc1
inhibition (PTGS2; enzyme activity; inhibitor; 15.63 µg/mL): 53.2%

CNC(=O)[C@@]12C[C@@H]1[C@@H](n1cnc3c(NC)nc(C#Cc4ccc(Cl)s4)nc31)[C@H](O)[C@@H]2O
inhibition (SIGMAR1; ligand displacement; radioligand; 10 µM): 60 to 70%

CN(Cc1ccc(NC(=O)C2=Cc3cc(-c4ccc(OCCCCCCCF)cc4)ccc3CCC2)cc1)C1CCOCC1
inhibition (SIGMAR1; ligand displacement; radioligand; 10 µM): 14%

CNC(=O)c1cc(Oc2ccc(NC(=O)Nc3ccc(Cl)c(C(F)(F)F)c3)cc2)ccn1
inhibition (Rock2; enzyme activity; inhibitor; 0.3 µM): 17%

COc1cc(-c2cc(=O)c3c(O)cc(O)cc3o2)ccc1O
inhibition (PTGS2; enzyme activity; inhibitor; 7.81 µg/mL): 58.6%
